Experimental data: PMC4872390 (The American journal of Chinese medicine, 2015)
Where two headings read alike, the source gives them in different places.

Columns and labels:
2C19 = conditions: 10 μM NBN; corresponding probe reaction; ref Linder et al., 2009; cited from earlier work
CYP 2C19 = CYP 2C19 (Homo sapiens, UniProt P33261); experiment: Incubation of D or DA with recombinant human CYP 2C19; type: in vitro ADME; conditions: for conversion to DOH or metabolites by 2C19 in the absence of NADPH: incubated in the absence of NADPH; for average velocity of 2C19 in the first 10 minutes: recombinant 2C19, substrate 6 μM
CYP 3A4 = CYP 3A4 (Homo sapiens, UniProt P08684); experiment: Incubation of D or DA with recombinant human CYP 3A4; type: in vitro ADME; conditions: recombinant 3A4; substrate 6 μM
[1] = test system: human liver microsome (HLM); experiment: In vitro metabolism in human liver microsomes; type: in vitro ADME; conditions: substrate 6 μM, 60 minutes; for effect of NBN and ketoconazole together on metabolism by HLM: 10 μM NBN + 2 μM ketoconazole
Summary of the method: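 Human liver microsomes at 1 mg/mL in 50 mM potassium phosphate (pH 7.4) with 1 mM NADPH and 6 μM substrate; final methanol 0.5% (v/v). Inhibitors came from DMSO stocks (DMSO at most 0.5% v/v). NBN at 10 μM and ketoconazole at 2 μM were added with the substrate. Incubated at 37°C for 1 hour, then extracted and quantitated. Three or more independent experiments.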

[2] = type: in vivo; conditions: mice, ABT vs. no ABT
[3] = type: in vivo, human
[4] = ref Zhang et al., 2015, cited from earlier work
[5] = rats; ref Song et al., 2011; cited from earlier work
[6] = rats, ref Li et al., 2013b, cited from earlier work
3A4 = conditions: 1 μM ketoconazole; corresponding probe reaction; ref Linder et al., 2009; cited from earlier work

Sequence of CYP 2C19 (P33261 whole entry): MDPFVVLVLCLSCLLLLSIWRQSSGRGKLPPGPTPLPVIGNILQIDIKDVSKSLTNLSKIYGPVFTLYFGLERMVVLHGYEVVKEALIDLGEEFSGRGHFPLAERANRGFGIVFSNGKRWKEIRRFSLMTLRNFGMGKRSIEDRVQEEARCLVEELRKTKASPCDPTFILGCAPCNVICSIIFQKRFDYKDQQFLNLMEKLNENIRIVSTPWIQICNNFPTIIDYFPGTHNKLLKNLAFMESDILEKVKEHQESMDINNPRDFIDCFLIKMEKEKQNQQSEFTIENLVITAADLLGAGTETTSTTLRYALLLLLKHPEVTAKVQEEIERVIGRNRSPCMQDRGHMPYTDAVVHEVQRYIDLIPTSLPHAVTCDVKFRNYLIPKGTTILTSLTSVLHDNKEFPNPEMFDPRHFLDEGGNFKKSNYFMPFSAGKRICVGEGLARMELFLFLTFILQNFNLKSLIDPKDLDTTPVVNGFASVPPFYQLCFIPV
Sequence of CYP 3A4 (P08684 whole entry): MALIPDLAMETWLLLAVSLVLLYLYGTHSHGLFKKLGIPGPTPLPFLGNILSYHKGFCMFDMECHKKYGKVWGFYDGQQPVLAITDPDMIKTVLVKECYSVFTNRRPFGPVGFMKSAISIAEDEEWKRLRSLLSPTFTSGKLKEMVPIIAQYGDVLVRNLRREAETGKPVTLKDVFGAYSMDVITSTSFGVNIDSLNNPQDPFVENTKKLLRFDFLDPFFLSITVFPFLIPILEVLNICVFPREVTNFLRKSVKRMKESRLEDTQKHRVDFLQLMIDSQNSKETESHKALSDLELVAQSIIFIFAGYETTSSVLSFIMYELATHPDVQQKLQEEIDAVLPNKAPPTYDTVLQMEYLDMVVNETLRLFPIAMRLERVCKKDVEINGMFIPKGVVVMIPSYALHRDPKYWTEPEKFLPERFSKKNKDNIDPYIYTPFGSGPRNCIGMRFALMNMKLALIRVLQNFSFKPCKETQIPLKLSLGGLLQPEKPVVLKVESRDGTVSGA

Row | SMILES | conversion to DOH or metabolites by 2C19 in the absence of NADPH (CYP 2C19) | average velocity of 2C19 in the first 10 minutes (CYP 2C19) | average velocity of 3A4 in the first 10 minutes (CYP 3A4) | effect of NBN and ketoconazole together on metabolism by HLM [1] | increase of plasma level by ABT pretreatment ([2]; 1 hour after D/DA dose) | increase of prostate content by ABT pretreatment ([2]; 1 hour after D/DA dose) | increase of plasma level by ABT pretreatment ([2]; 2 hours after D/DA dose) | increase of prostate content by ABT pretreatment ([2]; 2 hours after D/DA dose) | also measured
1 | CCC1(c2ccccc2)NC(=O)N(Cc2ccccc2)C1=O (single isomer, unassigned; (+)) [NBN, (+)-N-3-benzylnirvanol] | – | – | – | – | – | – | – | – | inhibition of 2C19 activity in HLM (2C19): 55%
2 | CC1(C)Oc2cc3oc(=O)ccc3cc2C[C@@H]1O [DOH, decursinol] | – | – | – | – | 1.5–2 fold | 1.5–2 fold | 1.5–2 fold | 1.5–2 fold | urinary excretion of free DOH, share of D/DA ingested ([4]; human subjects): < 1%; absorption (AUC-oral dose vs. AUC-i.v.) [5]: ~ 45%; AUC of plasma DOH ([6]; equal moles by oral gavage): 65012 ng·h/mL; AUC ratio, DOH group vs. D/DA group ([6]; equal moles by oral gavage): ~ 2.4 fold; tmax of plasma DOH peak ([6]; oral gavage): ~ 0.7 h
3 | CC(=O)N1CCN(c2ccc(OCC3COC(Cn4ccnc4)(c4ccc(Cl)cc4Cl)O3)cc2)CC1 (centres unmarked) [ketoconazole] | – | – | – | – | – | – | – | – | inhibition of 3A4 activity in HLM (3A4): 59%

The next lines start with results.

Row | conversion to DOH or metabolites by 2C19 in the absence of NADPH (CYP 2C19) | average velocity of 2C19 in the first 10 minutes (CYP 2C19) | average velocity of 3A4 in the first 10 minutes (CYP 3A4) | effect of NBN and ketoconazole together on metabolism by HLM [1] | increase of plasma level by ABT pretreatment ([2]; 1 hour after D/DA dose) | increase of prostate content by ABT pretreatment ([2]; 1 hour after D/DA dose) | increase of plasma level by ABT pretreatment ([2]; 2 hours after D/DA dose) | increase of prostate content by ABT pretreatment ([2]; 2 hours after D/DA dose) | SMILES | also measured
4 | not able to convert | 60 pmol D or DA per minute per pmol CYP | 4 pmol per minute per pmol CYP | additive manner | 32 fold | 61 fold | 26 fold | 61 fold | CC(C)=CC(=O)O[C@H]1Cc2cc3ccc(=O)oc3cc2OC1(C)C [D, decursin] | effect of 2C19 inhibitor NBN on metabolism by HLM ([1]; 10 μM NBN, 1 mg/mL HLM): retarded the disappearance of D
5 | not able to convert | 60 pmol D or DA per minute per pmol CYP | 5 pmol per minute per pmol CYP | additive manner | 30 fold | 18 fold | 30 fold | 48 fold | C/C=C(/C)C(=O)O[C@H]1Cc2cc3ccc(=O)oc3cc2OC1(C)C [DA, decursinol angelate] | effect of 3A4 inhibitor ketoconazole (KCZ) on metabolism by HLM ([1]; 2 μM ketoconazole, 1 mg/mL HLM): greater extent of inhibition of DA conversion to DOH and metabolite N8; effect of 2C19*17 allele on plasma AUC0–48h ([3]; human subjects by CYP SNP genotype): trend of gene-dose effect; plasma AUC0–48h compared among three racial groups (Caucasian, Hispanic, Asian) ([3]; human subjects, Kruskal-Wallis test, p<0.05): statistically different among three groups; variation in the Cmax and AUC0–48h among subjects ([4]; healthy human subjects, single dose): ≤ 60 fold
